“Also recorded” adds a separate entry of the source. Each block holds one molecule with its values, some of them ahead of it.
Legend:
wild-type MEFs = assay: Labeling of wild-type MEFs by TG2 activity probes; format: cell-based, mouse; details: for labeling/staining pattern: 1 μM HB230 (3 h) with 10 μM TRX, 5BP at 100 μM
Summary of the method: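 MEFs were grown in DMEM and seeded on glass-bottom plates for 3 days. TG2-knockout controls were E14.5 MEFs immortalised with SV40 large T. Media were replaced, then probe was added with recombinant human TRX for the whole 3 h treatment. Cells were washed in HBSS, fixed in 2% PFA for 10 min at RT, and stained with DAPI. Imaging was confocal with a 63x oil objective; probe was read on the 647 nm channel.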

human TG2 [1] = biological target: T1, human TG2 (Homo sapiens, UniProt P21980); details: nucleophilic substrate; cited from earlier work
T1 sequence (P21980 1-687): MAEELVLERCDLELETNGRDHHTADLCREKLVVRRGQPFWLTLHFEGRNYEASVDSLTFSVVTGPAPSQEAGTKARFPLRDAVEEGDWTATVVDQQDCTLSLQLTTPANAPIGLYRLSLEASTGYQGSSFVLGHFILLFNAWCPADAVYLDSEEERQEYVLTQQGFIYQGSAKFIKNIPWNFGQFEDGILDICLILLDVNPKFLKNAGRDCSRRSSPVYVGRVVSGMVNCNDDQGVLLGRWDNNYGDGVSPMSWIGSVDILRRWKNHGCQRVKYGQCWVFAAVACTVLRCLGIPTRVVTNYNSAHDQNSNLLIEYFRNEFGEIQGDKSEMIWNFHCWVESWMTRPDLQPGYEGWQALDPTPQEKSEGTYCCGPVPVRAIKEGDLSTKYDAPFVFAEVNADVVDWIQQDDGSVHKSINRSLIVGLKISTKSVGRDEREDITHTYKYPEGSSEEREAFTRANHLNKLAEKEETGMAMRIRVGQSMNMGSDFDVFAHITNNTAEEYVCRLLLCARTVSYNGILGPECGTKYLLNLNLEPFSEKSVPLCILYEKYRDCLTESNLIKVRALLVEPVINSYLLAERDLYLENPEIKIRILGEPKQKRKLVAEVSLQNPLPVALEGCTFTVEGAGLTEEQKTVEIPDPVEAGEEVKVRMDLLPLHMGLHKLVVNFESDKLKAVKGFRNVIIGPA

[2] = test system: clathrin mediated endocytosis / LRP-1 in NRK cells; assay: Inhibition of clathrin/LRP-1 mediated endocytosis of 33mer and α2M in NRK cells; format: cell-based, rat; details: for inhibition of large endocytic puncta (33mer + α2M): 12.5 mM MβCD, 20 μM Dyno-4a, 25 μM Pitstop
Summary of the method: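 Clathrin-endocytosis inhibitors used on NRK cells: MβCD 12.5 mM, Dyno-4a 20 μM, Pitstop 25 μM; Pitstop added 30 min before the other treatments. Then labelled α2M and Cy5-33mer for 1.5 h, HBSS washes, 2% PFA fix, DAPI, confocal for large double-labelled puncta.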

[3] = test system: 9022 cells (HLA-DQ2 homozygous B-cell line); assay: Cell surface presentation by HLA-DQ2 expressing 9022 B cells; format: cell-based, human; details: 20 min prior to α2M and 33mer
Summary of the method: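 EBV-immortalised HLA-DQ2-homozygous B cells in RPMI with 10% FBS and 1% PenStrep, pelleted, resuspended and left 20 min at 37 °C to adhere on poly-L-lysine-coated glass. Cy5-33mer, α2M and 100 nM recombinant human TG2 (E. coli, His6) added for 2.5 h. Anti-HLA-DQ2 (1:50) then Alexa 488 secondary, each 20 min on ice, fixed, DAPI, confocal. Cells with surface HLA-DQ2/Cy5 overlay scored; 2-4 frames of 3-6 replicates.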

human TG2 [4] = biological target: T1, human TG2; details: oxidant; without active site occupancy; cited from earlier work
NRK cells = assay: Endocytosis of fluorescent α2M in NRK cells with TG2 inhibitors or substrates; format: cell-based, rat
Summary of the method: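 Rat NRK cells kept in DMEM, split 1:4 to 1:10 every 2-4 days, and imaged as adherent cultures. Small-molecule inhibitors go on 30 min ahead of other additions. Recombinant α2M is purified from culture supernatant by zinc-affinity chromatography and then SEC. After 1.5 h, cells are washed 3× in HBSS, fixed in 2% PFA/PBS for 10 min at RT, DAPI-stained, and imaged by confocal microscopy under low light.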

[5] = biological target: T2, TG2 derivative harboring the N-terminal and catalytic domains but lacking both β-barrel domains (Homo sapiens, UniProt P21980); assay: Kinetics of truncated TG2 lacking both β-barrel domains; format: biochemical; details: pH 7.2, 25 °C, triplicate
T2 sequence (P21980 1-460): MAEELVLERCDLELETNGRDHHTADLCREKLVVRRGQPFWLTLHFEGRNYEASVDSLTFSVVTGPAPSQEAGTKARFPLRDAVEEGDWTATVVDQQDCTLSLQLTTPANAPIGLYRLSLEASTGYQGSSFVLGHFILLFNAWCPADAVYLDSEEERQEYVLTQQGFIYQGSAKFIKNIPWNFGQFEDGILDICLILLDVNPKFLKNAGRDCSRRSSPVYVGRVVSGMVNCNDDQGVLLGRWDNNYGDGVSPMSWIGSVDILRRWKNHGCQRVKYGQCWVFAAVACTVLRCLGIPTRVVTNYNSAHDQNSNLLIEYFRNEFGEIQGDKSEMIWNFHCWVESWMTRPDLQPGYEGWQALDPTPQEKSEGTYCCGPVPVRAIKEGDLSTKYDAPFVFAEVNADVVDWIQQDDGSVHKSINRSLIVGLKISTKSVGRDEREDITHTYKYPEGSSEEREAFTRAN
Summary of the method: (§1)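 Truncated human TG2 constructs with N-terminal His tags (residues 1-586 lacking β2; residues 1-460 lacking β1 and β2) were expressed in Rosetta2 E. coli and purified by Ni, anion exchange and SEC. The assay was GDH-coupled: 200 mM MOPS pH 7.2, 5 mM CaCl2, 10 mM α-ketoglutarate, 18 U/mL GDH, 0.5 mM NADH and Ac-PQLPF-NH2. Reduced enzyme was at 1 μM final, ± Expi293F-expressed human α2M. NADH loss was read at 340 nm for 60 min at 25 °C. Rates came from linear slopes; triplicate.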

[6] = biological target: T3, TG2 derivative lacking the C-terminal β-barrel domain (Homo sapiens, UniProt P21980); assay: Kinetics of truncated TG2 lacking the C-terminal β-barrel domain; format: biochemical; details: pH 7.2, 25 °C, triplicate
T3 sequence (P21980 1-586): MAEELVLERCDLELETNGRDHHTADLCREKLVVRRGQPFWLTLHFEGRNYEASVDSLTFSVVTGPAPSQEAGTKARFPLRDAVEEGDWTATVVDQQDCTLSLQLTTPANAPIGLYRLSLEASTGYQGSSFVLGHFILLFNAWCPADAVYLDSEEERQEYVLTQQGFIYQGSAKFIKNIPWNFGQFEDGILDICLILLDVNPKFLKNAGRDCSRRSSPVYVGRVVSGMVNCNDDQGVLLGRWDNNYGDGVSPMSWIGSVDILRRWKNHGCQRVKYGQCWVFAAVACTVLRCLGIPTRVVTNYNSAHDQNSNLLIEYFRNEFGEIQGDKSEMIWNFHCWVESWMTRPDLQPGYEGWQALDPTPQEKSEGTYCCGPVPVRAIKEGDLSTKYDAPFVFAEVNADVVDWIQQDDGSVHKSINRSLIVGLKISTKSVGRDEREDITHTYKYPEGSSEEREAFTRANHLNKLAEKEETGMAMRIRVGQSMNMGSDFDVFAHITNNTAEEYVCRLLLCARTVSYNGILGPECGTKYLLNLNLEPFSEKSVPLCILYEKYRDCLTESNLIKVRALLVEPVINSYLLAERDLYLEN
Summary of the method: as §1

human TG2 [7] = biological target: T1, human TG2; assay: TG2 steady-state kinetics of substrates, wild-type TG2 ± α2M and vs pH; format: biochemical; details: for kcat: 200 mM MOPS pH 7.2, 5 mM CaCl2, 25 °C, 1 μM TG2, triplicate
Summary of the method: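 His6-tagged human TG2 from E. coli BL21(DE3) was purified by Ni-NTA and anion exchange, reduced, and desalted into PBS. It was assayed at 1 μM final, ± recombinant human α2M (Expi293F-expressed), with GDH/α-ketoglutarate/NADH coupling in 200 mM MOPS pH 7.2 with 5 mM CaCl2. Substrate was Ac-PQLPF-NH2 unless otherwise specified. Absorbance at 340 nm was followed for 60 min at 25 °C. Steady-state rates came from linear progress-curve slopes; triplicate.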

[8] = test system: wild-type bone marrow derived macrophages (BMM); assay: Uptake by bone marrow derived macrophages from wild-type mice; format: cell-based, mouse; details: ± α2M; triplicates
Summary of the method: (§2)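 Bone marrow from female C57BL6 or TG2-knockout mice, red cells removed, plated at 8x10^6 cells in RPMI/10% FBS with 20 ng/mL M-CSF. Fed on days 2 and 4, adherent cells harvested with 5 mM EDTA on day 5. Cy5-33mer uptake imaged by confocal; triplicates, mean ± SD.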

TG2-knockout BMM = assay: Uptake by bone marrow derived macrophages from TG2-knockout mice; format: cell-based, mouse; details: triplicates
Summary of the method: as §2

wild-type BMDCs = assay: Uptake by BMDCs from wild-type mice; format: cell-based, mouse
Summary of the method: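 Bone marrow flushed from tibia and femur of female C57BL6 or TG2-knockout mice, red cells removed. Cells seeded at 2x10^6 per 10-cm dish in RPMI/10% FBS with 10 ng/mL GM-CSF, fed on days 3 and 6, suspension cells harvested day 8. Probed with HB230 or Cy5-33mer; confocal, DAPI counterstain.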

Molecule: NCCCCCNC(=O)CCCC[C@@H]1SC[C@@H]2NC(=O)N[C@@H]21 [5-BP, 5-biotinamidopentylamine]
labeling/staining pattern (wild-type MEFs): label bound to extracellular matrix proteins (e.g., fibronectin) in a predictably fibrous pattern | labeling/staining pattern (wild-type MEFs; listed as 5BP): fibrous incorporation pattern | TG2 substrate activity in words (human TG2 [1]): relatively weak nucleophilic substrate

Molecule: O=C(N/N=C/c1cc(O)c(O)cc1O)c1cc2ccccc2cc1O [Dyno-4a]
inhibition of large endocytic puncta (33mer + α2M) [2]: strong inhibition of α2M and peptide colocalization as large endocytic puncta; also recorded: abrogate the appearance of large puncta

Molecule: O=C1NC(=NS(=O)(=O)c2cccc3ccccc23)S/C1=C\c1ccc(Br)cc1 [Pitstop-2]
inhibition of large endocytic puncta (33mer + α2M) [2]: strong inhibition of α2M and peptide colocalization as large endocytic puncta | inhibition of large endocytic puncta (33mer + α2M) ([2]; listed as Pitstop): abrogate the appearance of large puncta | effect of Pitstop on cell surface 33mer [3]: dose-dependent reduction of cell-surface 33mer labeling

Molecule: NCCSSCCN [cystamine, reference compound]
TG2 inactivation mechanism in words (human TG2 [4]): inactivates TG2 by promoting C370-C371 disulfide bond formation | effect on α2M internalization (large puncta) (NRK cells; fluorescent α2M 100 μg/mL, CK805 10 μM, cystamine 100 μM): unable to promote rapid internalization of fluorescent α2M; also recorded: do not yield the larger puncta at saturating concentrations

kcat ([5]; absence of α2M): 0.12 ± 0.0033 s⁻¹ | kcat ([5]; presence of α2M): 0.12 ± 0.005 s⁻¹ | kcat ([6]; absence of α2M): 0.15 ± 0.017 s⁻¹ | kcat ([6]; presence of α2M): 0.13 ± 0.017 s⁻¹ | kcat (human TG2 [7]; absence of α2M): 0.583 ± 0.017 s⁻¹ | kcat (human TG2 [7]; presence of α2M): 0.483 ± 0.017 s⁻¹
Molecule: AC-PQLPF-NH2

Molecule: H-LQLQPFPQPQLPYPQPQLPYPQPQLPYPQPQPF-Rink resin [SulfoCy5-native-33mer]
uptake by wild-type BMM [8]: robustly internalized the 33mer in the presence, but not absence, of α2M | uptake by TG2-knockout BMM (TG2-knockout BMM): do not internalize 33mer | uptake by wild-type BMDCs (wild-type BMDCs): take up HB230 and 33mer

Molecule: TG2: recombinant human transglutaminase 2
pH-dependence of TG2 catalytic activity (human TG2 [7]; deamidation of Ac-PQLPF-NH2, pH 4.2-7.2, steady-state, triplicates): preserved upon acidification until at least pH 5

Molecule: fibronectin
endocytosis of fibronectin / effect on α2M puncta (NRK cells; 100 μg/mL fluorescent α2M, increasing exogenous fibronectin): dose-dependence increase in the abundance of large but not small puncta; also recorded: endocytosis of extracellular fibronectin via this pathway

Molecule: methyl-β-cyclodextrin [MβCD]
inhibition of large endocytic puncta (33mer + α2M) [2]: strong inhibition of α2M and peptide colocalization as large endocytic puncta; also recorded: abrogate the appearance of large puncta

B1: RAP: potent endogenous antagonist of α2M binding to LRP-1, receptor associated protein (protein, UniProt P30533 35-357, looked up)
Alpha-2-macroglobulin …: YSREKNQPKPSPKRESGEEFRMEKLNQLWEKAQRLHLPPVRLAELHADLKIQERDELAWKKLKLDGLDEDGEKEARLIRNLNVILAKYGLDGKKDARQVTSNSLSGTQEDGLDDPRLEKLWHKAKTSGKFSGEELDKLWREFLHHKEKVHEYNVLLETLSRTEEIHENVISPSDLSDIKGSVLHSRHTELKEKLRSINQGLDRLRRVSHQGYSTEAEFEEPRVIDLWDLAQSANLTDKELEAFREELKHFEAKIEKHNHYQKQLEIAHEKLRHAESVGDGERVSRSREKHALLEGRTKELGYTVKKHLQDLSGRISRARHNEL
inhibition of large 33mer-containing puncta by LRP-1 antagonist ([2]; RAP prior to Cy5-33mer and α2M): inhibits the formation of large 33mer-containing puncta; also recorded: fully ablated the formation of large puncta

B2: TRX: recombinant human thioredoxin (protein, UniProt P10599 2-105, looked up)
Thioredoxin: VKQIESKTAFQEALDAAGDKLVVVDFSATWCGPCKMIKPFFHSLSEKYSNVIFLEVDVDDCQDVASECEVKCMPTFQFFKKGQKVGEFSGANKEKLEATINELV
dependence of probe labeling on TRX (wild-type MEFs; TRX added for duration of HB230 treatment): strongly dependent
